# Screens (PubChem BioAssay)
# The list is a sample of the results.
# Apaf-1 act: activates human Apaf-1 apoptosome | Apaf-1 apoptosome caspase-3 activation, DEVD-Rh110 fluorescence; hits give low values | 330,000 compounds, 0.31% hits | activity change, negative = activation, % at 20 µM | O14727;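 active = activity change at or below -40% at 20 µM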
#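 Material: reconstituted apoptosome of Apaf-1, cytochrome c, caspase-9, procaspase-3; times: 30 min preincubation, 50 min reaction, room temperature; measured by: fluorescence, 540 nm emission, 480 nm excitation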
# Rh110 act interf: Rh110 signal interference in Apaf-1 activator counter-screen; 980 tested, under 10 active; Rh110 fluorescence interference, quenched caspase reaction, Ex480/Em540; fluorescence interference (activity change), % at 20 µM, hits read low; shares compounds with Apaf-1 act; AID 504616;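 active = mean activity change at or below -40% when tested at 20 µM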
# Apaf-1 act conf: Apaf-1 (human) activation, single-dose confirmed | shares compounds with Apaf-1 act | reconstituted apoptosome caspase-3 activity, DEVD-Rh110 fluorescence; hits give low values | activity change, negative = activation, % at 20 µM | 980 compounds, 5% hits | AID 504617;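 active = mean activity change at or below -40%, meaning activation of 40% or more, at 20 µM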
# Fluor interf act: Apaf-1 activator counter-screen fluorescence artifact; EC50, µM; 55 tested, under 10 active; fluorescence interference counterscreen, Apaf-1 activator assay; shares compounds with Apaf-1 act; call rule not given here
# Hits are given with their value; . = inactive.
SMILES,Apaf-1 act,others
CC(C)[C@@H]1CN=C(N)N1C[C@@H]1CCCN1C[C@H](C)N1C[C@@H](Cc2ccccc2)N(CCc2ccc(Cl)c(Cl)c2)C1=N,.,
O=C1NC(c2ccc(-c3ccccc3[N+](=O)[O-])o2)C(C(=O)c2ccc(F)cc2)C(O)(C(F)(F)F)N1 (configuration not stated),.,
CCC(=O)N(CC)C1=C(O)c2ccccc2C(=O)C1=O,.,
CCCCCCCCCn1c2c(c(=N)c3c1CCC3)CCC2,.,
C#CCOCCOCCOCCNc1nc(N2CCN(C(=O)[C@H]([C@@H](C)CC)n3cc([C@@H](N)Cc4ccc(O)cc4)nn3)CC2)nc(N2CCN(C(=O)[C@H](Cc3cc4ccccc4[nH]3)n3cc([C@@H](N)C(C)CC)nn3)CC2)n1 (some centres not stated),.,
C#CCOCCOCCOCCNc1nc(N2CCN(C(=O)CCCCCCCCCCNC(=O)[C@H]([C@@H](C)CC)n3cc(CCCCCN)nn3)CC2)nc(N2CCN(C(=O)CCCCCCCCCCNC(=O)[C@H]([C@@H](C)CC)n3cc(CCCCN=C(N)N)nn3)CC2)n1,.,
CCN1/C(=C/c2ccc3cc(C)ccc3[n+]2CC)Sc2cc(C)c(C)cc21,.,
CN(C)c1cccc2cccc(N(C)C)c12,.,
Cc1ncc([N+](=O)[O-])n1CCN1C(=O)c2ccccc2C1=O,-143.9,Rh110 act interf=.;Apaf-1 act conf=.
COc1ccc2ccccc2c1C(O)c1nccn1C (configuration not stated),.,
O=C(c1ccccc1)c1ccc2nc(-c3ccco3)c(-c3ccco3)nc2c1,.,
O=C(Nc1ccccn1)c1ccc2ccccc2c1O,.,
CCN(CC)CCOC(=O)c1ccc(N/C=C(/C#N)c2nc(-c3ccc4c(c3)OCO4)cs2)cc1,.,
Cn1ccnc1C(O)c1ccc(OCc2ccccc2)cc1 (configuration not stated),-355,Rh110 act interf=.;Apaf-1 act conf=.
COCCN1C(=S)N[C@@H](c2cccc(F)c2)C(C(=O)OC)=C1C,.,
CCO/C=C1\SC(=S)N(c2ccc(Cl)cc2)C1=O,-109,Rh110 act interf=.;Apaf-1 act conf=.
COc1ccc(-c2cc(-c3ccc(F)cc3)nc(N3CCN(C)CC3)n2)cc1,.,
CCOc1cc(/C=C2/C(=O)N(c3ccccc3)N=C2C)ccc1OC(=O)c1ccco1,.,
Cc1ccc(Sc2cc(Cl)nc(N)n2)cc1,-387,Rh110 act interf=.;Apaf-1 act conf=.
O=C(CSc1nc2ccccc2s1)N/N=C/c1ccco1,-62,Rh110 act interf=.;Apaf-1 act conf=.
c1ccc(-c2noc(CN3CCN(c4cnccn4)CC3)n2)cc1,-92,Rh110 act interf=.;Apaf-1 act conf=.
COc1ccc(/C=N/NC(=O)c2nn(-c3ccc(Cl)cc3)c(=O)c3c(N)scc23)cc1,.,
CCN1CCN(CCc2nc3cc(NC(=O)COc4ccccc4)ccc3n2C)CC1,.,
CC(C)(C)N1C(=O)Cc2c1nc(N)c1c(N)nc(N3CCCCC3CO)c(C#N)c21 (configuration not stated),.,
CCCCn1nnc(NC(=O)Cc2ccc(Cl)cc2)n1,-95,Rh110 act interf=.;Apaf-1 act conf=.
SMILES,Apaf-1 act,others
CCCC[n+]1ccn(C2=C([O-])c3ccccc3C(=O)/C2=N\S(=O)(=O)c2ccccc2)c1,.,
COc1ccc(/C=N/NC(=O)c2nn(-c3ccccc3)c(=O)c3c(N)scc23)cc1,.,
Cc1ccc(-c2ccc(/C=N\NC(=O)C3C(=O)NCC3c3ccccc3)o2)cc1Cl (configuration not stated),.,
Cc1ccccc1OCCNc1cc(N2CC(C)NC(C)C2)ccc1[N+](=O)[O-] (configuration not stated),.,
COc1ccc(OC)c2c1C(=O)c1ccccc1C2=O,.,
CCOc1ccc(NC(=S)Nc2cccc3cnccc23)cc1,.,
COc1cc(/C=C2/C(=O)N(c3cccc(Br)c3)N=C2C)cc(OC)c1O,.,
CC1CC(C)(C)NC(=O)O1 (configuration not stated),-88.4,Rh110 act interf=.;Apaf-1 act conf=.
O=C(O)/C=C/C(=O)c1ccc(O)cc1,-83,Rh110 act interf=.;Apaf-1 act conf=.
C=C(C)C(=O)Nc1cccc(C2=NOC3(C2)C[C@H](C(N)=O)N(C(=O)c2ccccc2C(=O)c2ccccc2)C3)c1 (some centres not stated),-269.6,Rh110 act interf=.;Apaf-1 act conf=-125.2;Fluor interf act=.
COc1ccc([C@@H]2CC=C(C(=O)O)[C@H](c3cccc(Cl)c3)N2S(=O)(=O)c2ccc(Cl)cc2)cc1,-72.8,Rh110 act interf=.;Apaf-1 act conf=.
Cc1cc(C(C)(C)CC(C)(C)C)ccc1OCCOCC[N+](C)(C)Cc1ccccc1,.,
C=CCNC(=O)c1c(N)n(-c2cccc(S(N)(=O)=O)c2)c2nc3ccccc3nc12,.,
O=C(Cn1nnc(-c2ccccc2)n1)N/N=C/c1cc([N+](=O)[O-])ccc1O,-56.7,Rh110 act interf=.;Apaf-1 act conf=.
